In ChEMBL document CHEMBL5674867, “The SUV39H1 inhibitor chaetocin induces differentiation and shows synergistic cytotoxicity with other epigenetic drugs in acute myeloid leukemia cells” (Blood Cancer J, 2015):
pIC50: −log10 of the molar value. The source made the active and inactive calls. The rule behind the calls is not given here.

How the values were obtained:
KG-1a [1] = test: Cytotoxicity against human KG-1a cells at 20 nM assessed as decrease in cell viability in combination with 0.5 uM SAHA measured after 24 hrs by MTT assay; assay type: functional
U-937 [2] = test: Cytotoxicity against human U-937 cells at 20 nM assessed as decrease in cell viability in combination with 0.5 uM SAHA measured after 24 hrs by MTT assay; assay type: functional
HL-60 [3] = test: Cytotoxicity against human HL-60 cells at 20 nM assessed as decrease in cell viability in combination with 0.5 uM SAHA measured after 24 hrs by MTT assay; assay type: functional
KG-1a [4] = test: Cytotoxicity against human KG-1a cells assessed as decrease in cell viability measured after 24 hrs by MTT assay; assay type: functional, cell-based
In short: (§1)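 MTT viability read 24 h after exposure over a low concentration range (0–25 μM for one inhibitor, 0–100 for the other as printed). IC50 was derived for each line. Culture: HL-60 and U937 in RPMI + 10% FBS, KG-1a in IMDM + 15% FBS.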

HL-60 [5] = test: Induction of myeloid differentiation in human HL-60 cells at 20 uM assessed as increase in CD11b mRNA expression measured after 48 hrs by RT-PCR assay; assay type: functional, cell-based
In short: (§2)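 Cells exposed for 48 h (KG-1a in IMDM/15% FBS; HL-60 and U937 in RPMI/10% FBS). Total RNA extracted, 1 µg reverse transcribed, CD11b quantified by SYBR green real-time PCR normalised to actin. Cycling was 30 cycles of 95 °C, 60 °C and 72 °C, 45 s each. Mean ± s.e. of three independent experiments, compared with untreated control.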

U-937 [6] = test: Induction of myeloid differentiation in human U-937 cells at 20 uM assessed as increase in CD11b mRNA expression measured after 48 hrs by RT-PCR assay; assay type: functional, cell-based; in short: as §2
U-937 [7] = test: Cytotoxicity against human U-937 cells assessed as decrease in cell viability measured after 48 hrs by MTT assay; assay type: functional, cell-based; conditions: U-937, 48 h
U-937 [8] = test: Cytotoxicity against human U-937 cells assessed as decrease in cell viability measured after 24 hrs by MTT assay; assay type: functional, cell-based; conditions: U-937, 24 h; in short: as §1
HL-60 [9] = test: Cytotoxicity against human HL-60 cells assessed as decrease in cell viability measured after 48 hrs by MTT assay; assay type: functional, cell-based; conditions: HL-60, 48 h
KG-1a [10] = test: Induction of myeloid differentiation in human KG-1a cells at 20 uM assessed as increase in CD11b mRNA expression measured after 48 hrs by RT-PCR assay; assay type: functional, cell-based; in short: as §2
KG-1a [11] = test: Cytotoxicity against human KG-1a cells assessed as decrease in cell viability measured after 48 hrs by MTT assay; assay type: functional, cell-based
HL-60 [12] = test: Cytotoxicity against human HL-60 cells assessed as decrease in cell viability measured after 24 hrs by MTT assay; assay type: functional, cell-based; conditions: HL-60, 24 h; in short: as §1
KG-1a [13] = test: Induction of myeloid differentiation in human KG-1a cells at 50 nM measured after 12 hrs by Liu's staining method; assay type: functional, cell-based
In short: (§3)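 Cells received single epigenetic inhibitors or combinations and were collected by cytospin. After Liu's staining (reagent A 1 min, reagent B 2.5 min), differentiated cells were counted under a light microscope. Mean ± s.e. of three independent experiments.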

U-937 [14] = test: Induction of myeloid differentiation in human U-937 cells at 50 nM measured after 12 hrs by Liu's staining method; assay type: functional, cell-based; in short: as §3
HL-60 [15] = test: Induction of myeloid differentiation in human HL-60 cells at 50 nM measured after 12 hrs by Liu's staining method; assay type: functional, cell-based; in short: as §3

Row | Structure (SMILES) | Activity (KG-1a [1]) [%] | Activity (U-937 [2]) [%] | Activity (HL-60 [3]) [%] | pIC50 (KG-1a [4]) | Activity (HL-60 [5]) | Activity (U-937 [6]) | pIC50 (U-937 [7]) | pIC50 (U-937 [8]) | pIC50 (HL-60 [9]) | Activity (KG-1a [10]) | pIC50 (KG-1a [11]) | pIC50 (HL-60 [12]) | Activity (KG-1a [13]) | Activity (U-937 [14]) | Activity (HL-60 [15])
1 | CN1C(=O)[C@@]23C[C@]4([C@]56C[C@@]78SS[C@@](CO)(C(=O)N7[C@H]5Nc5ccccc56)N(C)C8=O)c5ccccc5N[C@@H]4N2C(=O)[C@]1(CO)SS3.O=C(CCCCCCC(=O)Nc1ccccc1)NO | 40 | 20 | 40 |  |  |  |  |  |  |  |  |  |  |  | 
2 | COc1cc2c(NC3CCN(C(C)C)CC3)nc(C3CCCCC3)nc2cc1OCCCN1CCCC1 |  |  |  | 4.58 | inactive | inactive | 4.71 | 4.67 | 4.62 | inactive | 4.65 | 4.56 |  |  | 
3 | Cc1sc2c(c1C)C(c1ccc(Cl)cc1)=N[C@@H](CC(=O)OC(C)(C)C)c1nnc(C)n1-2 |  |  |  |  |  |  |  |  |  |  |  |  | Active | Active | Active
4 | CN1C(=O)[C@@]23C[C@]4([C@]56C[C@@]78SS[C@@](CO)(C(=O)N7[C@H]5Nc5ccccc56)N(C)C8=O)c5ccccc5N[C@@H]4N2C(=O)[C@]1(CO)SS3 [CHAETOCIN] | 40 | 20 | 40 | 9.99 |  |  | 10.09 | 10.02 | 9.90 |  | 10.02 | 9.82 |  |  | 
